Test results published in ChEMBL document CHEMBL4138315, “Synthesis and Evaluation of a Novel Bivalent Selective Antagonist for the Mu-Delta Opioid Receptor Heterodimer that Reduces Morphine Withdrawal in Mice” (J Med Chem, 2018).
Calls of active or inactive are those of the source. No cut-off for these calls is given here. Where a SMILES comes first, the peptide text is derived from it. [ ]: non-standard residue; d: D form. ξ: configuration not given here. d2Nal = N[C@H](Cc1ccc2ccccc2c1)C(=O)O; ξTic = O=C(O)C1Cc2ccccc2CN1

Tests used:
[1] = target: T1, Delta-type opioid receptor (Homo sapiens, UniProt P41143); test: Displacement of [3H]-diprenorphine from human DOR expressed in CHO cell membranes after 80 mins by scintillation counting analysis
T1 sequence (P41143 whole entry): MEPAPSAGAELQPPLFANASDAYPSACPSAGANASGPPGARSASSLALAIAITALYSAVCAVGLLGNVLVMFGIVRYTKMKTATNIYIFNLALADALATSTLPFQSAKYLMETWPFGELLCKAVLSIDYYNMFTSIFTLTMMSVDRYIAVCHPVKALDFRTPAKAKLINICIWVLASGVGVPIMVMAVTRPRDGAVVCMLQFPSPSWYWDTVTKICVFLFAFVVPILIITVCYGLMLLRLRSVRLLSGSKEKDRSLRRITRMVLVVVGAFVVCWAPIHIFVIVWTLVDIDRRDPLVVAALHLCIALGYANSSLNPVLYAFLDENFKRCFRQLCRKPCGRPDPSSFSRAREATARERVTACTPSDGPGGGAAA
Method in brief: (§1)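 Competition binding on MOR-, DOR- or MDOR-CHO membranes used a fixed 3H-diprenorphine level against competitor concentration curves; 30°C, 80 min, GF/B filtration, scintillation counting. Nonspecific binding defined with 500 nM each DMT-Tic-Ala-OH and CTAP. Ki was derived from IC50 and the 3H-diprenorphine KD in each line; MDOR data fitted with a 2-site model. N = 3-4, mean ± SEM.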

[2] = target: T2, Mu-type opioid receptor (Homo sapiens, UniProt P35372); test: Displacement of [3H]-diprenorphine from human MOR expressed in CHO cell membranes after 80 mins by scintillation counting analysis; method in brief: as §1
T2 sequence (P35372 whole entry): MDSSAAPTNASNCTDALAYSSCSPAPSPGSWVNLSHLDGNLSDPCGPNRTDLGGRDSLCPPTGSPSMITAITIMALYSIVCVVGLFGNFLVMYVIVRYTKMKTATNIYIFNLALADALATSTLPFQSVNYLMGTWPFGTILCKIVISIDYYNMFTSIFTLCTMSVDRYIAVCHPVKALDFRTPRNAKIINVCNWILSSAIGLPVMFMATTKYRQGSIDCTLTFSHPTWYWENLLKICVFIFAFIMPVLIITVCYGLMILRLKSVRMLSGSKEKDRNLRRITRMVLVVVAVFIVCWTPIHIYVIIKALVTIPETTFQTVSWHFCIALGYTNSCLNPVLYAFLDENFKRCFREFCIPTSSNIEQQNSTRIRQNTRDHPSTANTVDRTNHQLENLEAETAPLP

[3] = target: T1, Delta-type opioid receptor; test: Antagonist activity at human DOR expressed in CHO cell membranes assessed as inhibition of CYM51010-induced [35S]-GTPgammaS binding preincubated for 5 mins followed by CYM51010 and [35S]-GTPgammaS addition measured after 80 mins; format: functional
Method in brief: (§2)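 Membranes from CHO cells stably expressing human opioid receptor (N-terminal tagged) were preincubated 5 min with antagonist concentration curves, then given 1 µM CYM51010 and 0.1 nM 35S-GTPγS; 30°C, 80 min, GF/B filtration, scintillation counting. Normalized to CYM51010 alone (100%) and vehicle (0%). Fits: 1-site for MOR/DOR (IC50), 2-site for MDOR (IC50HIGH). N = 3-4, duplicate, mean ± SEM.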

[4] = target: T2, Mu-type opioid receptor; test: Antagonist activity at human MOR expressed in CHO cell membranes assessed as inhibition of CYM51010-induced [35S]-GTPgammaS binding preincubated for 5 mins followed by CYM51010 and [35S]-GTPgammaS addition measured after 80 mins; format: functional; method in brief: as §2
[5] = target: T3, Opioid receptors; mu & delta (Homo sapiens, UniProt P41143+P35372); test: (§3) Antagonist activity at human mu-delta opioid receptor heterodimer expressed in CHO cell membranes assessed as inhibition of CYM51010-induced [35S]-GTPgammaS binding at high site fraction preincubated for 5 mins followed by CYM51010 and [35S]-GTPgammaS addition measured after 80 mins; format: functional; method in brief: as §2
T3 sequence (P35372 whole entry, looked up): as the sequence (P35372 whole entry) above
T3 sequence (P41143 whole entry, looked up): as the sequence (P41143 whole entry) above

[6] = target: T3, Opioid receptors; mu & delta; test: as §3, with “80 mins relative to control” for “80 mins”; format: functional
Method in brief: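 35S-GTPγS coupling in MDOR-CHO membranes: 5 min antagonist pre-incubation, then 1 µM CYM51010 plus 0.1 nM 35S-GTPγS, 30°C for 80 min, filtration and scintillation read. A 3-variable 2-site antagonist fit gave FHIGH, the fraction of the high-potency site. N = 3-4 independent experiments.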

[7] = target: T3, Opioid receptors; mu & delta; test: Antagonist activity at human mu-delta opioid receptor heterodimer expressed in CHO cell membranes assessed as inhibition of DAMGO-induced [35S]-GTPgammaS binding preincubated for 5 mins followed by DAMGO and [35S]-GTPgammaS addition measured after 80 mins; format: functional
Method in brief: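 MDOR-CHO membranes were preincubated 5 min with antagonist concentration curve, then 1 µM DAMGO and 0.1 nM 35S-GTPγS were added. Incubated 30°C, 80 min; filter harvest, scintillation counting. Normalized to agonist alone and vehicle. N = 3 independent experiments in duplicate.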

[8] = target: Kappa-type opioid receptor (Homo sapiens) (UniProt P41145); test: Antagonist activity at human KOR expressed in CHO cell membranes assessed as inhibition of U50488-induced [35S]-GTPgammaS binding preincubated for 5 mins followed by U50488 and [35S]-GTPgammaS addition measured after 80 mins; format: functional
Sequence of Kappa-type opioid receptor (Homo sapiens) (P41145 whole entry): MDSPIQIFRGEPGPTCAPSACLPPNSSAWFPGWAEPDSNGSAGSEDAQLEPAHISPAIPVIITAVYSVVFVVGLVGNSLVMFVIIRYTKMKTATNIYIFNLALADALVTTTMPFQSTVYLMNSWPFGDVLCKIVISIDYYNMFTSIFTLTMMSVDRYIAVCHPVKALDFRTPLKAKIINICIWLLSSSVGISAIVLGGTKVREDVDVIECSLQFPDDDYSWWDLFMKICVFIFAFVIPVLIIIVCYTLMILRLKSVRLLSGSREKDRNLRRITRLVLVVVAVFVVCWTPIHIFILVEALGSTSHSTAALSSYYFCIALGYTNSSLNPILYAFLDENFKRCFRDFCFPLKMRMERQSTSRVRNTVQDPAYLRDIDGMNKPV
Method in brief: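 KOR-CHO membranes (human receptor, N-terminal tag), antagonist concentration curve preincubated 5 min, then 1 µM U50,488 plus 0.1 nM 35S-GTPγS added. Incubated 30°C, 80 min; filtration and scintillation counting. Vehicle 0.1% DMSO in assay buffer with 0.1% BSA. Normalized to agonist alone (100%) and vehicle (0%). One-site curve fit; N = 3 independent experiments in duplicate.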

[9] = species on record: Mus musculus; test: Antinociceptive activity in CD1 mouse assessed as reduction in CYM51010-induced nociception at 10 nmol pretreated for 5 mins followed by CYM51010 injection measured up to 2 hrs by tail flick assay; format: functional, organism-based
[10] = target: T3, Opioid receptors; mu & delta; test: Displacement of [3H]-diprenorphine from human mu-delta opioid receptor heterodimer expressed in CHO cell membranes at high site fraction after 80 mins by scintillation counting analysis relative to control
[11] = target: T3, Opioid receptors; mu & delta; test: Displacement of [3H]-diprenorphine from human mu-delta opioid receptor expressed in CHO cell membranes after 80 mins by scintillation counting analysis; method in brief: as §1
[12] = species on record: Homo sapiens; test: Selectivity ratio of KiH for human mu-delta opioid receptor heterodimer expressed in CHO cell membranes to Ki for human DOR expressed in CHO cell membranes; format: cell-based
[13] = species on record: Homo sapiens; test: Selectivity ratio of IC50H for human mu-delta opioid receptor heterodimer expressed in CHO cell membranes to IC50 for human DOR expressed in CHO cell membranes; format: cell-based
[14] = target: T3, Opioid receptors; mu & delta; test: as §3, with “site fraction at 100 uM preincubated for” for “site fraction preincubated for”, “80 mins relative to control” for “80 mins”; format: functional

| Ki ([2]; cho) [nM] | IC50 ([3]; cho) [nM] | IC50 ([4]; cho) [nM] | Imax [10] [%] | KiH [11] [nM] | Structure (SMILES) | Ki ([1]; cho) [nM] | IC50H [5] [nM] | Imax [6] [%] | Ratio Ki [12] | Ratio IC50 [13] | other results |
| --- | --- | --- | --- | --- | --- | --- | --- | --- | --- | --- | --- |
| > 1000 | 58 | > 1000 | – | – | N[C@@H](Cc1ccc(O)cc1)C(=O)N1Cc2ccccc2C[C@H]1C(=O)NCC(=O)NCCCCC(=O)N[C@@H](CCCCNC(=O)CNC(=O)[C@@H](Cc1cccc2ccccc12)NC(=O)[C@H](Cc1ccccc1)NC(=O)[C@@H]1CCCN1C(=O)[C@@H](N)Cc1ccc(O)cc1)C(=O)O | 120 | – | – | – | – | – |
| – | – | – | – | – | N[C@@H](Cc1ccc(O)cc1)C(=O)N1Cc2ccccc2CC1C(=O)O (stereo partly specified) (H-Tyr-[ξTic]-OH) | – | 250 | 44 | – | – | Ki [1]: 230 nM; IC50 [3]: 100 nM; IC50 [7]: 36.9 nM; inhibition [8]: inactive; Activity [9]: inactive |
| – | – | – | 15 | 8.1 | N[C@@H](Cc1ccc(O)cc1)C(=O)N1Cc2ccccc2C[C@@H]1C(=O)NCC(=O)NCCC(=O)NCCCCCC(=O)N[C@H](CCCCNC(=O)CCCCCNC(=O)CNC(=O)[C@@H](Cc1cccc2ccccc12)NC(=O)[C@H](Cc1ccccc1)NC(=O)[C@@H]1CCCN1C(=O)[C@@H](N)Cc1ccc(O)cc1)C(=O)O | – | 20 | 41 | 35 | 5 | – |
| > 1000 | 100 | > 1000 | – | – | N[C@@H](Cc1ccc(O)cc1)C(=O)N1Cc2ccccc2C[C@H]1C(=O)NCC(=O)NCCC(=O)NCCCCCC(=O)N[C@@H](CCCCNC(=O)CCCCCNC(=O)CNC(=O)[C@@H](Cc1cccc2ccccc12)NC(=O)[C@H](Cc1ccccc1)NC(=O)[C@@H]1CCCN1C(=O)[C@@H](N)Cc1ccc(O)cc1)C(=O)O | 290 | – | – | – | – | – |
| > 1000 | 68 | > 1000 | – | – | N[C@@H](Cc1ccc(O)cc1)C(=O)N1Cc2ccccc2C[C@H]1C(=O)NCC(=O)NCCCC(=O)N[C@@H](CCCCNC(=O)CCNC(=O)CNC(=O)[C@@H](Cc1cccc2ccccc12)NC(=O)[C@H](Cc1ccccc1)NC(=O)[C@@H]1CCCN1C(=O)[C@@H](N)Cc1ccc(O)cc1)C(=O)O | 98 | – | – | – | – | – |
| – | – | – | – | – | NC(=O)[C@@H](Cc1ccc2ccccc2c1)NC(=O)[C@H](Cc1ccccc1)NC(=O)[C@@H]1CCCN1C(=O)[C@@H](N)Cc1ccc(O)cc1 (H-YPF[d2Nal]-NH2) | – | > 1000 | – | – | – | Ki [2]: > 1000 nM; IC50 [4]: > 1000 nM; IC50 [7]: >= 3333 nM; inhibition [8]: inactive; Imax [14]: 0.43% |
| – | – | – | – | – | NCCCC[C@@H](NC(=O)CCCNC(=O)CNC(=O)[C@H]1Cc2ccccc2CN1C(=O)[C@@H](N)Cc1ccc(O)cc1)C(=O)O | – | 170 | 28 | – | – | – |
| – | – | – | 12 | 2 | N[C@@H](Cc1ccc(O)cc1)C(=O)N1Cc2ccccc2C[C@@H]1C(=O)NCC(=O)NCCCCC(=O)N[C@H](CCCCNC(=O)CNC(=O)[C@@H](Cc1cccc2ccccc12)NC(=O)[C@H](Cc1ccccc1)NC(=O)[C@@H]1CCCN1C(=O)[C@@H](N)Cc1ccc(O)cc1)C(=O)O | – | 2.1 | 39 | 58 | 28 | – |
| – | – | – | 9 | 1.3 | N[C@@H](Cc1ccc(O)cc1)C(=O)N1Cc2ccccc2C[C@@H]1C(=O)NCC(=O)NCCCC(=O)N[C@H](CCCCNC(=O)CCNC(=O)CNC(=O)[C@@H](Cc1cccc2ccccc12)NC(=O)[C@H](Cc1ccccc1)NC(=O)[C@@H]1CCCN1C(=O)[C@@H](N)Cc1ccc(O)cc1)C(=O)O | – | 1.6 | 43 | 78 | 43 | – |
| – | – | – | – | – | NCCCC[C@H](NC(=O)CCCNC(=O)CNC(=O)[C@@H]1Cc2ccccc2CN1C(=O)[C@@H](N)Cc1ccc(O)cc1)C(=O)O | 250 | – | – | – | – | – |

| Structure (SMILES) | Ki ([2]; cho) [nM] | IC50 ([3]; cho) [nM] | IC50 ([4]; cho) [nM] | Imax [10] [%] | KiH [11] [nM] | Ki ([1]; cho) [nM] | IC50H [5] [nM] | Imax [6] [%] | Ratio Ki [12] | Ratio IC50 [13] | other results |
| --- | --- | --- | --- | --- | --- | --- | --- | --- | --- | --- | --- |
| N[C@@H](Cc1ccc(O)cc1)C(=O)N1Cc2ccccc2C[C@@H]1C(=O)NCC(=O)NCC(=O)N[C@H](CCCCNC(=O)CNC(=O)[C@@H](Cc1cccc2ccccc12)NC(=O)[C@H](Cc1ccccc1)NC(=O)[C@@H]1CCCN1C(=O)[C@@H](N)Cc1ccc(O)cc1)C(=O)O | – | – | – | 12 | 2.5 | – | 3.4 | 43 | 110 | 17 | – |
| N[C@@H](Cc1ccc(O)cc1)C(=O)N1Cc2ccccc2C[C@@H]1C(=O)NCC(=O)NCC(=O)NCCCCCC(=O)NCCC(=O)N[C@H](CCCCNC(=O)CCNC(=O)CCCCCNC(=O)CCNC(=O)CNC(=O)[C@@H](Cc1cccc2ccccc12)NC(=O)[C@H](Cc1ccccc1)NC(=O)[C@@H]1CCCN1C(=O)[C@@H](N)Cc1ccc(O)cc1)C(=O)O | – | – | – | 12 | 16 | – | 48 | 37 | 15 | 2 | – |
| N[C@@H](Cc1ccc(O)cc1)C(=O)N1Cc2ccccc2C[C@H]1C(=O)NCC(=O)NCC(=O)N[C@@H](CCCCNC(=O)CNC(=O)[C@@H](Cc1cccc2ccccc12)NC(=O)[C@H](Cc1ccccc1)NC(=O)[C@@H]1CCCN1C(=O)[C@@H](N)Cc1ccc(O)cc1)C(=O)O | > 1000 | 58 | > 1000 | – | – | 270 | – | – | – | – | – |
| N[C@@H](Cc1ccc(O)cc1)C(=O)N1Cc2ccccc2C[C@H]1C(=O)NCC(=O)NCC(=O)NCCCCCC(=O)NCCC(=O)N[C@@H](CCCCNC(=O)CCNC(=O)CCCCCNC(=O)CCNC(=O)CNC(=O)[C@@H](Cc1cccc2ccccc12)NC(=O)[C@H](Cc1ccccc1)NC(=O)[C@@H]1CCCN1C(=O)[C@@H](N)Cc1ccc(O)cc1)C(=O)O | > 1000 | 94 | > 1000 | – | – | 230 | – | – | – | – | – |
